The list is not random: actives were taken first. Their share in the collection is about 1.5%.
b-catenin transl = beta-catenin nuclear translocation modulation. HeLa beta-catenin nuclear translocation, immunofluorescence imaging. nuclear translocation activity, % at 5 µM. actives 0.3% (n = 190,000);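 active = nuclear translocation activity above 50% at 5 µM, with a well cell count of 50 or more; inconclusive = wells under 50 cells across six images, flagged as toxic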;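 also: per-cell ratio of nuclear to cytoplasmic median beta-catenin stain intensity; plate controls were DMSO negative control for no effect and GSK-3 inhibitor IX positive control for full effect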
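Test system: HeLa cells, endogenous beta-catenin; Compound: single 5 µM dose plus 0.02–20 µM confirmation series; Times: compound exposure 24 h at 37°C; Signal: fluorescence imaging of beta-catenin antibody stain plus DAPI; Read-out: % activation, nuclear-to-cytoplasmic median beta-catenin signal ratio per cell.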
Dynein cargo inh = blocks dynein driven cargo transport along microtubules. z-score, hits read low. actives 0.47% (n = 220,000). 3617.4 mouse cells, GR-EGFP nuclear translocation imaging; test concentration mostly 20 µM; stimulated with dexamethasone, 1 µM; active compounds read low. AID 1381;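 active = plate z-score of nuclear minus cytoplasmic receptor signal below a set negative limit, without overly bright fluorescence or cell loss, cut at about -3.5 in these data, passing the limit was not always enough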;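 also: z-score of nuclear minus cytoplasmic ring GR-EGFP intensity difference per well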
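Also added – dexamethasone, 1.0 µM final · Buffer or medium – tet-free, stripped-serum medium · Schedule – induction 48 h, compound 1 h, agonist 30 min · Detection – formaldehyde fixation, Hoechst nuclear stain, 10x automated fluorescence imaging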
TbHK1 inh = T. brucei hexokinase 1 inhibition | recombinant TbHK1, G6PDH-coupled NADH A340 | inhibition, % at 10 µM | actives 0.11% (n = 220,000);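 active = inhibition of 50% or more in the single-dose primary screen; inactive = inhibition below 50%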
MT stabilizer = microtubule stabilization, imaging screen; AID 2205; HeLa tubulin immunostaining HCS, 24 h; share of cells brighter than vehicle mean+2SD; % tubulin-high responders, % at 10 µM; actives 0.83% (n = 200,000);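 active = plate Z-score above 3 for both tubulin-high and condensed-nucleus cell shares, with cell loss under 80%, at 10 µM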;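 also: anti alpha tubulin signal scored within the nucleus-defined area of each cell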
Rad51 HR inh = Rad51 (human) homologous recombination inhibition; hRad51 DNA strand exchange, fluorescence dequenching; inhibition, % at 10 µM; actives 0.085% (n = 200,000);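 active = inhibition above 40% at the single screening dose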;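 also: 0% = DMSO control wells and 100% = blanks with heterologous ssDNA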
Target sequence (Q06609 whole entry, looked up): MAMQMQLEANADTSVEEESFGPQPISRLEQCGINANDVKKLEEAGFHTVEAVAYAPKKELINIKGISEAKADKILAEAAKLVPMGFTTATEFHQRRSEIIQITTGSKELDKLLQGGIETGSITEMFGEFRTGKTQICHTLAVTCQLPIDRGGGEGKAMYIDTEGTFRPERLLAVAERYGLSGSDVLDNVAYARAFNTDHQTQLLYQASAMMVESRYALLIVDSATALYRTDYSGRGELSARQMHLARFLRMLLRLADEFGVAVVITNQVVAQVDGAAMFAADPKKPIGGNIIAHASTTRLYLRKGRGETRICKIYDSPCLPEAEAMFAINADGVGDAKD
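Read-out basis: percent inhibition relative to plate controls and blanks / Assay system: human Rad51 nucleoprotein filaments preassembled on unlabelled ssDNA / Timing: filaments 15 min 37 °C, then compound 30 min / Control set: per-plate controls and blanks / Technique: fluorescence dequenching at 485/520 nm / Compound: 10 µM final, single point / Also added: Fluorescein- and BHQ1-tagged 47-mer duplex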
Numbers without * were called inactive; ? = inconclusive; . = not tested or not shown.

SMILES	b-catenin transl	Dynein cargo inh	TbHK1 inh	MT stabilizer	Rad51 HR inh
COc1ccc2c3c(c(=O)oc2c1OCC(=O)O)CCCC3	0	0.91	28	6	-1
CCOC(=O)C(=CNc1cc(C)nn1-c1ccc(Cl)cc1)C(=O)OCC	-17	0.53	-19	1	5
N=c1c2c(ncn1Cc1ccco1)Oc1c(ccc3ccccc13)C2c1ccccc1 (stereo unspecified)	7	-0.51	2	12*	9
COc1ccc(OC)c(NC(=O)c2ccccc2OC(C)=O)c1	.	.	.	.	0
CCn1nc([N+](=O)[O-])c(C(C#N)c2nc3ccccc3n2C)c(Cl)c1=O (stereo unspecified)	-5	-1.7	-2	2	1
O=C1CC(N2CCC(c3nc4ccccc4[nH]3)CC2)C(=O)N1Cc1ccccc1 (stereo unspecified)	-1	-0.73	6	4	11
CCOC(=O)Cc1[nH]nc2c1C(C1C=CCCC1)C(C#N)=C(N)O2 (stereo unspecified)	1	1.7	1	3	-4
CCOC(=O)c1[nH]c2cc3c(cc2c1NC(=O)CN1CCC(C)CC1)OCO3	-2	-0.054	-23	5	.
CCc1cc(=O)oc2cc3occ(-c4ccc(OC)c(F)c4)c3cc12	66*	-0.69	-1	10	9
Cn1c(=O)[nH]c(=O)c2c1nc1n2CCCN1Cc1ccccc1	1	-0.063	3	.	27
COc1cc(C)c(C(C)C)cc1S(=O)(=O)n1cnc(C)c1	93*	-1.5	7	14*	-8
COc1ccc(N(CC(=O)Nc2cc(Cl)ccc2OC)S(=O)(=O)c2c(C)noc2C)cc1	0	-0.89	-10	16*	-9
COc1ccc(CCNc2c(C)c(C)nc3ncnn23)cc1	15	-1.1	1	30*	4
O=C(O)CC(NC(=O)C12CC3CC(CC(C3)C1)C2)c1ccc2c(c1)OCO2 (stereo unspecified)	-1	2.2	-9	5	.
CCC(=NCCc1c(C)[nH]c2ccc(OC(F)(F)F)cc12)C1=C(O)CC(c2ccccc2)CC1=O (stereo unspecified)	0	0.92	-2	10	3
CN1C/C(=C/c2cccnc2)C(=O)/C(=C/c2cccnc2)C1	2	-5.9*	-41	53*	.
Cc1cc(NC(=O)c2cc(-c3ccco3)on2)nn1Cc1ccc(Cl)cc1	.	-0.84	9	18*	.
COC(=O)C1C(=O)c2c([nH]c(C(=O)OC3CCCC3)c2C)CC1C (stereo unspecified)	-4	-0.17	-3	1	7
COc1ccc(CNc2ccc(C)c(C)c2)cc1	0	-1.1	0	2	.
CCOC(=O)Nc1ccc(S(=O)(=O)N2CCC(C)CC2)cc1	3	-0.46	-1	18*	6
C=CCn1c(SCc2c(C)noc2C)nc2cc(C(=O)O)ccc2c1=O	.	-0.52	-1	35*	-6
CCOC(=O)Nc1c(C(=O)OC)[nH]c2cc(OC)ccc12	4	-0.82	-16	36*	0
CC1CCCC(C)N1C(=O)COC(=O)c1cc(Br)ccc1Cl (stereo unspecified)	-3	-0.28	-7	2	17
COc1ccc(/C=N/NC2=NCCCCC2)c(OC)c1	-3	2	-2	3	-19
COC(=O)[C@@H](NC(=O)Nc1ccc(S(N)(=O)=O)cc1)C(C)C	-1	2.4	-2	2	.
SMILES	b-catenin transl	Dynein cargo inh	TbHK1 inh	MT stabilizer	Rad51 HR inh
Cc1ccc2nc(C3CCCN(C(=S)Nc4cccc(C)c4C)C3)[nH]c2c1 (stereo unspecified)	0	0.063	-4	29*	-4
COc1ccc(CC(=O)O/N=C(\N)Cc2ccc(OC)c(OC)c2)cc1	.	1.7	-10	2	8
CN(C)CCCNS(=O)(=O)c1ccc(N2CCC(c3ccc(Cl)cc3)=N2)cc1	73*	1.8	-33	2	3
COc1ccc(C(=O)CCC(C)(C)[N+](=O)[O-])cc1	-1	-0.34	-1	2	-8
COc1ccccc1N1CCN(C(=S)Nc2cccc(C)c2)CC1	6	0.26	-1	8.7*	6
COc1cc(CNc2ccc(C)c(C)c2)cc(OC)c1OC	107*	0.26	-2	31	-6
Cc1c(C(=O)OCC2CCCO2)[nH]c2c1C(=O)CC(c1ccco1)C2 (stereo unspecified)	89*	0.94	10	40*	-3
O=P(OC1CCS(=O)(=O)C1)(c1ccccc1)c1ccccc1 (stereo unspecified)	0	-0.048	1	4	0
CC1=C(C(=O)Nc2cccc(F)c2)C(c2ccsc2)C2=C(CC(C)(C)CC2=O)N1 (stereo unspecified)	76*	-0.085	7	12*	.
CCC(CC)NC(=O)COC(=O)c1cccc(C)c1O	.	-0.3	-1	1	8
COc1cc(C2=NOC(C(=O)NCc3ccco3)C2)cc(OC)c1OC (stereo unspecified)	60*	0.097	5	23*	-4
COc1ccc(CNC(=O)C2CC(c3ccc(OC)cc3)=NO2)cc1 (stereo unspecified)	0	-0.057	26	5	-1
Cc1ccc(-n2c(Cn3c(C)nc4ccccc43)n[nH]c2=S)cc1	8	1.1	-6	1	-59
CS(=O)(=O)N1CCN(c2ccc(NC(=O)c3ccc([N+](=O)[O-])o3)cc2)CC1	12	-1.3	-25	4	.
CC1=C([N+](=O)[O-])C(c2cccc(Br)c2)C2=C(N1)c1ccccc1C2=O (stereo unspecified)	17	-0.63	-10	11*	3
COCCn1c(SCC(=O)Nc2nnc(C)s2)nnc1-c1ccco1	0	0.12	0	1	-7
Cc1cccc(OCC(=O)Nc2ccccc2C(=O)N2CCOCC2)c1	-7	0.41	-4	6	.
Cc1c(/C=N\NC(=O)c2csc3ccccc23)cnn1C	.	-0.12	-9	5	0
Cc1onc(-c2ccccc2)c1-c1nc2ccccc2c(=O)o1	-7	-0.2	2	2	-5
CCOc1ccc(C(=O)NC(=S)Nc2cccc(S(=O)(=O)NC3=NCCC3)c2)cc1	24	-0.67	-8	17*	-3
CCOC(=O)C(C)c1c(C(=O)c2ccc(C)nc2)c2ccccc2n1C (stereo unspecified)	0	0.77	-29	.	-14
CC1(C)CC(c2nc(-c3ccc(Cl)cc3)cs2)CCS1 (stereo unspecified)	2	-0.45	1	3	.
Cc1cc2[nH]c3c(c[n+](C)c4ccccc34)c2cc1C	?	-4.4*	-10	19	34
Cn1cccc1C(C#N)c1cccc(F)c1C#N (stereo unspecified)	-1	3.2	0	3	22
CCOC(=O)c1ccc(N2C(=O)c3n[nH]c(C)c3C2c2ccc(OC)c(OC)c2)cc1 (stereo unspecified)	2	2.2	5	38*	-2
SMILES	b-catenin transl	Dynein cargo inh	TbHK1 inh	MT stabilizer	Rad51 HR inh
O=C(c1cccc([N+](=O)[O-])c1)N1CCN(c2cccc(Cl)c2)CC1	14	-0.56	33	27*	-6
O=C(CNc1cccc2ccccc12)N/N=C/C(Br)=C/c1ccccc1	0	-0.24	-5	48*	-12
Cc1ccc(NC(=S)NNC(=O)c2ccccc2OC(F)F)cc1	1	-0.0046	7	45*	.
O=C(CN1C(=O)c2ccccc2S1(=O)=O)Nc1ccc(S(=O)(=O)N2CCCCC2)cc1	0	0.025	-4	2	73*
Cc1cccc(Cn2c(=O)n(-c3ccc(CC(=O)NCc4ccco4)cc3)c(=O)c3sccc32)c1	-1	0.96	-5	29*	-6
CCOC(=O)c1[nH]c2ccc(OC)cc2c1NC(=S)N1CCN(C(=O)OCC)CC1	0	0.69	-13	3	-17

Screening results: PubChem, several laboratories
